For data set [1], the target named is PARP1 (Rattus norvegicus, UniProt P27008). Nature of the data set: In vitro autoradiography of [18F]AZD9574 on rat brain sections. The note with it: blocker 10 μmol/L. It counts as binding.
Data set [2] deals with PC3 cell lines. Nature of the data set: In vitro cellular uptake and blocking of [18F]AZD9574 in PC3 cells. It counts as cell-based. To be noted: blocker 1 μmol/L. In a few lines:
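PC3 cells were grown in F-12K with 10% FBS and 1% penicillin–streptomycin at 37 °C, 5% CO2, and seeded at 1×10^5 cells/well 24 h before use. After two PBS rinses, 1 μCi/well tracer plus blocking agent was added in serum-free medium for 60 min at 37 °C. Cells were rinsed twice with cold PBS, lysed in 0.1 mol/L NaOH and counted in a gamma counter.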

Data set [3] has as its system PARP1. The data set can be described thus: In vitro autoradiography of [18F]AZD9574 on NHP cerebellum brain sections. It counts as binding. The note with it: blocker 10 μmol/L. Put shortly: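 Rat and NHP brain sections were pre-incubated 10 min at ambient temperature in 50 mmol/L Tris–HCl with 0.1% BSA. They were then incubated 1 h with radioligand (~4 μCi/mL, ~4 nmol/L), with blockers at 10 μmol/L added beforehand. Sections were rinsed twice for 2 min in ice-cold buffer with ethanol, dipped in cold water, air-dried and exposed to imaging plates overnight. ROI radioactivity was taken as % of control; mean ± SD, n = 3.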

The target of data set [4] is MDR1 (P-gp) (Homo sapiens, UniProt P08183). Nature of the data set: In vitro Pg-P efflux assay. The data set is classed as in vitro ADME. To be noted: not told.
Data set [5] addresses T1, CYP1A2 (Homo sapiens, UniProt P05177).
T1 sequence (P05177 1-516): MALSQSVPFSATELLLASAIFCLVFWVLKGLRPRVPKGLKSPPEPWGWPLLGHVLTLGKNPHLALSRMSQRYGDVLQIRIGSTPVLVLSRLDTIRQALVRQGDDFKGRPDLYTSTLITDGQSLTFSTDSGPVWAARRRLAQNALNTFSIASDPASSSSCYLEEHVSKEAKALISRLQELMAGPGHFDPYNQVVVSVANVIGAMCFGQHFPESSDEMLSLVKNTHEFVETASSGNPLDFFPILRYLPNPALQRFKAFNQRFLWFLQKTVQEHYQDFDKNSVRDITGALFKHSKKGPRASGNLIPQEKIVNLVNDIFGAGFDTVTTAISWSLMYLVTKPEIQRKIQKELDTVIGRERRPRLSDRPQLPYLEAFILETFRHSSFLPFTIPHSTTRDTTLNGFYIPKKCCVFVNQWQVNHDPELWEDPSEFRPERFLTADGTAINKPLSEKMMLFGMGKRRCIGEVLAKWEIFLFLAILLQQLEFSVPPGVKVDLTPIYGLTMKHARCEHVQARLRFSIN
The data set can be described thus: CYP interactions, CYP1A2. It counts as in vitro ADME.

Data set [6] deals with CYP2D6 (Homo sapiens, UniProt P10635). Nature of the data set: CYP interactions, CYP2D6. The data set is classed as in vitro ADME.
Sequence of CYP2D6 (P10635 whole entry, species assumed): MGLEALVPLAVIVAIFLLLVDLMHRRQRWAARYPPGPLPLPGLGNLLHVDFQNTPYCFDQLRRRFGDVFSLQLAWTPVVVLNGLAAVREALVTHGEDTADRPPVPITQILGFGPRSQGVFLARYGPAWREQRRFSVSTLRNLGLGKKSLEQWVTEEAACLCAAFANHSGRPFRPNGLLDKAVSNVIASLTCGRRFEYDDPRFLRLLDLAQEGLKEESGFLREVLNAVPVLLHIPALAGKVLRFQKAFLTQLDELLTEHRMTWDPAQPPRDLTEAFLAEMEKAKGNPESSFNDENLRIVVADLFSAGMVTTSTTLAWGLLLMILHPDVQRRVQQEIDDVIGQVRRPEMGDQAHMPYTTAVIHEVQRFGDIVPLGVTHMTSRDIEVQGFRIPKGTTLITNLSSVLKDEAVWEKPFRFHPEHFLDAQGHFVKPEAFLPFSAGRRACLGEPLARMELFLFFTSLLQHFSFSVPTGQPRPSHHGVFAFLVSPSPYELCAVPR
In data set [7] the target is CYP2C19 (Homo sapiens, UniProt P33261). The data set can be described thus: CYP interactions, CYP2C19. It counts as in vitro ADME.
Data set [8] has as its target CYP3A4 (Homo sapiens, UniProt P08684). Nature of the data set: CYP interactions, CYP3A4. The data set is classed as in vitro ADME.
The target of data set [9] is CYP2C9 (Homo sapiens, UniProt P11712). The data set can be described thus: CYP interactions, CYP2C9. The data set is classed as in vitro ADME.
Sequence of CYP2C9 (P11712 whole entry, species assumed): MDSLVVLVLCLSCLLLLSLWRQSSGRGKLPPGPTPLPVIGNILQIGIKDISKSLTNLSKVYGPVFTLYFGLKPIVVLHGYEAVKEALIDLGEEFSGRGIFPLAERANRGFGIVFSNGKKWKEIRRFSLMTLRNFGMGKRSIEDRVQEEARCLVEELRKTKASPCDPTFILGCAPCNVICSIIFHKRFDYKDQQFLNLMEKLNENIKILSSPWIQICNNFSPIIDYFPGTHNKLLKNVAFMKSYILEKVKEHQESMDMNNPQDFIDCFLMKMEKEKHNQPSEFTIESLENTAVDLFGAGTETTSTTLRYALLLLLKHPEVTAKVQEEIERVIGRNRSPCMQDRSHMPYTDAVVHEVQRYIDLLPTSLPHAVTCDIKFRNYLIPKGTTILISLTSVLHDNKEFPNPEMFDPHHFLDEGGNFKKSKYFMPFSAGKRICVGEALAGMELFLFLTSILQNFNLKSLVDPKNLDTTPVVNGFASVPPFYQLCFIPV
The target in data set [10] is T2, CYP19A (Homo sapiens, UniProt P11511).
T2 sequence (P11511 1-503): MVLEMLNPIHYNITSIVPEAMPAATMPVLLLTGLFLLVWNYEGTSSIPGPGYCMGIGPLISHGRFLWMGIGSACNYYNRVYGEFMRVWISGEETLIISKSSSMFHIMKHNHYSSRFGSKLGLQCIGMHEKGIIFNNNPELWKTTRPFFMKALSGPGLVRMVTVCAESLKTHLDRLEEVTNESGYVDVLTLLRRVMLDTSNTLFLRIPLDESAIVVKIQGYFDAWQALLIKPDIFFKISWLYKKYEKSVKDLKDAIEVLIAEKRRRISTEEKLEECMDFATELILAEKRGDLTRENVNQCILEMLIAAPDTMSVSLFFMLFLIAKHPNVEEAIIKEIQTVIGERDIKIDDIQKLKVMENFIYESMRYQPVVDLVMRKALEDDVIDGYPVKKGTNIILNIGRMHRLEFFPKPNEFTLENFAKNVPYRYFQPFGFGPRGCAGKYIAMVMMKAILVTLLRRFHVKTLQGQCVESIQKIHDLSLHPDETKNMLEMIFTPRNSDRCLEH
The data set can be described thus: CYP interactions, CYP19A. The data set is classed as in vitro ADME.

Data set [11] concerns the target human ether-a-go-go-related gene (hERG) channel (Homo sapiens, UniProt Q12809). Nature of the data set: In vitro hERG channel safety. A general note: hERG is a cardiac potassium channel; its block is linked to QT prolongation.
Data set [12] concerns HepG2 cells. The data set can be described thus: CellTiter-Glo luminescent cell viability assay in HepG2 cells. The data set is classed as cell-based. To be noted: Homo sapiens, HepG2, read-out: HepG2 IC50. (In general: Cellular ATP, detected with luciferase, serves as a proxy for viable cell number.)
Data set [13] addresses PARP1 (Macaca mulatta, UniProt H9FQ77). Nature of the data set: NHP PET imaging of [18F]AZD9574, baseline and blocking. The data set is classed as in vivo, rhesus monkeys. In a few lines: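 An iv bolus of tracer (4.05 ± 0.54 mCi) was followed by 90 min dynamic 3D PET acquisition in 36 frames. ROIs were drawn on co-registered T1-weighted MRI. Regional SUV time–activity curves were generated; baseline scans n = 2 animals.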

Structures are written as SMILES.

Sequence of PARP1 (Rattus norvegicus, UniProt P27008) (P27008 whole entry): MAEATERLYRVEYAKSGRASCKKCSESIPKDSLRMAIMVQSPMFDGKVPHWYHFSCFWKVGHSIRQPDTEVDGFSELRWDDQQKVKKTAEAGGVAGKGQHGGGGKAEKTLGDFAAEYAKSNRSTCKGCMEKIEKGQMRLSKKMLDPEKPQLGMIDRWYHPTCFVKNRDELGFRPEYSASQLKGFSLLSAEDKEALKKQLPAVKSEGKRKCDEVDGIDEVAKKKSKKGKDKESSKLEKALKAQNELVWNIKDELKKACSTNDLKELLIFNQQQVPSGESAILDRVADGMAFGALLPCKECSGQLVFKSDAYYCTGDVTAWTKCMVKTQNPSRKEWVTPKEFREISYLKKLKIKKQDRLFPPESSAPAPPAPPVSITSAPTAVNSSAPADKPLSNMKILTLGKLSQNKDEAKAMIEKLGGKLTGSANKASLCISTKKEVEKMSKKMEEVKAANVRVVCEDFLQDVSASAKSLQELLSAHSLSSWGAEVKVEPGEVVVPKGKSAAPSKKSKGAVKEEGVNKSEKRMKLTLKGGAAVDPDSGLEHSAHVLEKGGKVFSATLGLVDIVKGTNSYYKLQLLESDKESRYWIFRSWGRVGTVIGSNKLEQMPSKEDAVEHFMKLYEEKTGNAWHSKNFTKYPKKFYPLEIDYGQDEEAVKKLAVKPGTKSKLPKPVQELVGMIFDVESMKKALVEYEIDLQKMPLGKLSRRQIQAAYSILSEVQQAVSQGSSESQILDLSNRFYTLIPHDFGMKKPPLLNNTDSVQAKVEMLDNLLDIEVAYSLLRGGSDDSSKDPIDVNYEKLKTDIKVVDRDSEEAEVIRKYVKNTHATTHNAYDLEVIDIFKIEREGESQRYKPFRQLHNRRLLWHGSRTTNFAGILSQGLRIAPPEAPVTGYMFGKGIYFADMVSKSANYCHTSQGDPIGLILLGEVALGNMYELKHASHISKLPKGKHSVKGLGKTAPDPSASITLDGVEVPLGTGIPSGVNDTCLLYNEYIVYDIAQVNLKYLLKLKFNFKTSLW
Sequence of PARP1 (Macaca mulatta, UniProt H9FQ77) (H9FQ77 1-1014): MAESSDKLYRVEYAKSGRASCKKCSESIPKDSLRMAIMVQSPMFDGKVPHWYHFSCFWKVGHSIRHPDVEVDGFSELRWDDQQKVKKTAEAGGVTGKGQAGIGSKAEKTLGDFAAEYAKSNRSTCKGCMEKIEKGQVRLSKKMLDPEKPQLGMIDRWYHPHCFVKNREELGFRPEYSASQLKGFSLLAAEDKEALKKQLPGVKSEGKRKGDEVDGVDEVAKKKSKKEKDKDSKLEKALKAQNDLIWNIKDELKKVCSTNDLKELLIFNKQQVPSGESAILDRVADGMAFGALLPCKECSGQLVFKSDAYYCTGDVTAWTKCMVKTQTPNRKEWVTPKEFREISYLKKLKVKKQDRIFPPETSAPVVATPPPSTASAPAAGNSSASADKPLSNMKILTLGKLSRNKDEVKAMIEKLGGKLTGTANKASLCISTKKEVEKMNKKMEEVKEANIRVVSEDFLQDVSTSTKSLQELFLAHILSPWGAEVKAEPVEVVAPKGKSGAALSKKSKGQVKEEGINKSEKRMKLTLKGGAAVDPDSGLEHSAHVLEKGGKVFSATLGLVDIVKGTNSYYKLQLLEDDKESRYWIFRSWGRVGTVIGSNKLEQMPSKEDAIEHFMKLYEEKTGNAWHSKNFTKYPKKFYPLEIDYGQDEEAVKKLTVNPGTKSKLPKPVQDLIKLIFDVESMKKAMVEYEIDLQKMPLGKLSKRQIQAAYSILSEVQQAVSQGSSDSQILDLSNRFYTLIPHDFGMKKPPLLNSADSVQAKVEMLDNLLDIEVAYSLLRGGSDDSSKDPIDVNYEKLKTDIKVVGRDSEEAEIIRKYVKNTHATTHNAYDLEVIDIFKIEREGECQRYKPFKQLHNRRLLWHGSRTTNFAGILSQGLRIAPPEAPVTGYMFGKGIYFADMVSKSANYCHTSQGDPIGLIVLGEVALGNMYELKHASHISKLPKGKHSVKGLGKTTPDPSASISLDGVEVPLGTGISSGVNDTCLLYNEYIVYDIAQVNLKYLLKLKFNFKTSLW
Sequence of CYP3A4 (P08684 whole entry, species assumed): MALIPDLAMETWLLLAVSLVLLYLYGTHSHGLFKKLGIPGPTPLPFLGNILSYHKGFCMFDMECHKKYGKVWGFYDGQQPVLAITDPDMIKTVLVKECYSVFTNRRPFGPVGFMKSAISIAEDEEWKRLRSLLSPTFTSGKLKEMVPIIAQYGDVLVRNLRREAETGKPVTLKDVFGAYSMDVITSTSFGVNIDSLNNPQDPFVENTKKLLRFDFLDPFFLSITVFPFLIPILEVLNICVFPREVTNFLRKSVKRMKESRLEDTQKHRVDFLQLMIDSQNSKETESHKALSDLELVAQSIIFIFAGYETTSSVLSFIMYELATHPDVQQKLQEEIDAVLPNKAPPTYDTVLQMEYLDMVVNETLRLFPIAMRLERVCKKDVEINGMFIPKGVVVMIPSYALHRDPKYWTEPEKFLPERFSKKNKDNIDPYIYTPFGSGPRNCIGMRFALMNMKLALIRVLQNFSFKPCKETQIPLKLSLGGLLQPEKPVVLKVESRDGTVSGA
Sequence of human ether-a-go-go-related gene (hERG) channel (Q12809 whole entry): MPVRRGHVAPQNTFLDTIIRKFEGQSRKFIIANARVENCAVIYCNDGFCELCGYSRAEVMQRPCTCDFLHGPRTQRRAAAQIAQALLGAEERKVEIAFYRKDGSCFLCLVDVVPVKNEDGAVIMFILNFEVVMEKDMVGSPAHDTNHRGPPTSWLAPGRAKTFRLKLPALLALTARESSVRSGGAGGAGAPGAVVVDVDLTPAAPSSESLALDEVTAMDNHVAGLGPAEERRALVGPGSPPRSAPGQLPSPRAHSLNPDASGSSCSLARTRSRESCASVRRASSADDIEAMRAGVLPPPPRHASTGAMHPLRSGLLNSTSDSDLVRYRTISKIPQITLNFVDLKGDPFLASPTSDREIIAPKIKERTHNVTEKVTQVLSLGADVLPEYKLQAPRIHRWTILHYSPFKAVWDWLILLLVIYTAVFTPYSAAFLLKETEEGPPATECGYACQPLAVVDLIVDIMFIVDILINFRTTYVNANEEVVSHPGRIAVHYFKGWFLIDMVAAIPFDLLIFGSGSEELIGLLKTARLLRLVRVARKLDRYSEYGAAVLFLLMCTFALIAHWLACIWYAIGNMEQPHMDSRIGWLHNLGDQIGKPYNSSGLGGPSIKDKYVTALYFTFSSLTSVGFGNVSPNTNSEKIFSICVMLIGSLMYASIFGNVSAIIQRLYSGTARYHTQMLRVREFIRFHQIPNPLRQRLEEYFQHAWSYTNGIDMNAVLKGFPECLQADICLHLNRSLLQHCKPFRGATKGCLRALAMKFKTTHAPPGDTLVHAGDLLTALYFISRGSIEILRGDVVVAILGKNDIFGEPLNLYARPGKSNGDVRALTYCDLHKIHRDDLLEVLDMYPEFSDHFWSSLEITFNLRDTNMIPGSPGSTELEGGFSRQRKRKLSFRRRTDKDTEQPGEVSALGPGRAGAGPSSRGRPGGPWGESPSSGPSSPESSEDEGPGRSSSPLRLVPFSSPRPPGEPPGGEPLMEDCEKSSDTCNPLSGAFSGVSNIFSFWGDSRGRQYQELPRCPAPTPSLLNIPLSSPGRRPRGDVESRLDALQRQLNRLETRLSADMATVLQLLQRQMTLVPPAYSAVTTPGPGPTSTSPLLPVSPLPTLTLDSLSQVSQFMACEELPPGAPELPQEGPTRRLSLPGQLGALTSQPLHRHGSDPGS

`C[C@]1(c2nc3c(C(N)=O)cccc3[nH]2)CCCN1` [veliparib]: the “reduction of [18F]AZD9574 radioactivity accumulation in all brain regions” value (shortened to “reduction … in all brain regions”) in data set [1] is “greater than 85%”.
Turning to `CNCc1ccc(-c2[nH]c3cc(F)cc4c3c2CCNC4=O)cc1` [rucaparib], the “reduction … in all brain regions” value in data set [1] is given as “greater than 85%”.
`O=C(c1cc(Cc2n[nH]c(=O)c3ccccc23)ccc1F)N1CCN(C(=O)C2CC2)CC1` [olaparib, reference compound]: the “effect on [18F]AZD9574 uptake” value in data set [2] is “significantly attenuated”. For the same molecule, the “effect on [18F]AZD9574 uptake in the cerebellum” value in data set [3] is listed as “substantial uptake reduction”.
`COC1CCN(C(=O)c2cc(Cc3n[nH]c(=O)c4ccccc34)ccc2F)CC1` [AZD2461]: the “reduction … in all brain regions” value in [1] was “greater than 85%”.
Usually Papp A→B stands for the apparent permeability from the apical to the basolateral side of a cell layer. High values mean fast passage, low ones slow passage. What is called IC50 is the concentration needed to halve the response being measured. Consider `CNC(=O)c1ccc(N2CCN(Cc3ccc4nc(C)c(=O)[nH]c4c3F)CC2)c(F)n1` [compound 5, 6-fluoro-5-(4-((5-fluoro-2-methyl-3-oxo-3,4-dihydroquinoxalin-6-yl)methyl)piperazin-1-yl)-N-methylpicolinamide], for which the Papp A→B in data set [4] is 42.5 ×10⁻⁶ cm/s. The IC50 in data set [5], in data set [6], in data set [7], in [8], in data set [9] and in data set [10] was more than 5 µM each time. For the same molecule, the IC50 in [11] and in [12] was more than 100 µM each time. For the same molecule, the “effect on [18F]AZD9574 uptake in the cerebellum” value in data set [3] is listed as “substantial uptake reduction”. Moreover, the “reduction of [18F]AZD9574 radioactivity accumulation in the cerebellum (area under curve 60-90 min)” value worked out at 37.7% in [13] (pretreatment 0.05 mg/kg) and 63.4% in data set [13] (pretreatment 0.5 mg/kg).
`C[C@]12CCCN1CC1=NNC(=O)c3cc(F)cc4[nH]c2c1c34` [pamiparib]: the “reduction … in all brain regions” value in [1] is “greater than 85%”.

The values above are taken from article PMC12541583 (Acta Pharmaceutica Sinica. B, 2025).
